Measurements as given in ChEMBL document CHEMBL1806473, “Structure-based optimization of click-based histone deacetylase inhibitors” (Eur J Med Chem, 2011).

Tests used:
[1] = test system: HL-60(TB); experiment: Cytotoxicity against human HL-60(TB) cells; assay type: cell-based
[2] = test system: UO-31; experiment: Cytotoxicity against human UO31 cells; assay type: cell-based
In short: (§1)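 Screened by NCI in its in vitro disease-oriented human tumour cell line panel. Compounds tested at five concentrations (100, 10, 1.0, 0.1 and 0.01 μM). Growth read by sulforhodamine B (SRB) signal. GI50 is the concentration reducing growth of treated cells to half that of control cells during the drug incubation.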

[3] = test system: NCI-H460; experiment: Cytotoxicity against human NCI-H460 cells; assay type: cell-based
[4] = test system: NCI-H23; experiment: Antiproliferative activity against human NCI-H23 cells by SRB assay; assay type: functional
In short: (§2)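 Tested in the NCI in vitro human tumor cell line screen, run by the National Cancer Institute. Each compound was given at five concentrations (100, 10, 1.0, 0.1 and 0.01 μM). GI50 is the drug concentration that reduces growth of treated cells to half that of control cells during drug incubation, judged from the SRB signal.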

[5] = test system: A549; experiment: Cytotoxicity against human A549 cells; assay type: cell-based
In short: (§3)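 Tested in the NCI in vitro disease-oriented human tumour cell line screen, with screening performed by NCI. Growth was read by SRB signal over the drug incubation period at five concentrations: 100, 10, 1.0, 0.1 and 0.01 μM. GI50 is the concentration that reduces growth of treated cells to half that of control cells.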

[6] = test system: MDA-MB-231; experiment: Cytotoxicity against human MDA-MB-231 cells; assay type: functional; in short: as §3
[7] = test system: SW-620; experiment: Cytotoxicity against human SW620 cells; assay type: cell-based; in short: as §1
[8] = test system: CAKI-1; experiment: Antiproliferative activity against human Caki1 cells by SRB assay; assay type: functional; in short: as §2
[9] = test system: SF-539; experiment: Cytotoxicity against human SF539 cells; assay type: cell-based; in short: as §3
[10] = test system: M14; experiment: Antiproliferative activity against human M14 cells by SRB assay; assay type: functional; in short: as §2
[11] = test system: TK-10; experiment: Antiproliferative activity against human TK10 cells by SRB assay; assay type: functional
In short: (§4)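 Cell growth was tested in the NIH in vitro disease-oriented human tumor cell line screen, which NCI ran for these compounds. Compounds were tested at five concentrations (100, 10, 1.0, 0.1 and 0.01 μM), and growth was read by SRB signal. GI50 is the drug concentration that reduces growth of treated cells to half that of control cells during drug incubation.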

[12] = Antiproliferative activity against human Hs 578T cells by SRB assay; assay type: functional; in short: as §2
[13] = test system: SNB-75; experiment: Cytotoxicity against human SNB75 cells; assay type: cell-based; in short: as §1
[14] = test system: BT-549; experiment: Cytotoxicity against human BT549 cells; assay type: cell-based
[15] = test system: EKVX; experiment: Cytotoxicity against human EKVX cells; assay type: cell-based; in short: as §3
[16] = test system: MOLT-4; experiment: Cytotoxicity against human MOLT4 cells; assay type: cell-based
[17] = test system: NCI-H460; experiment: Antiproliferative activity against human NCI-H460 cells by SRB assay; assay type: functional; in short: as §2
[18] = test system: OVCAR-4; experiment: Antiproliferative activity against human OVCAR4 cells by SRB assay; assay type: functional; in short: as §2
[19] = test system: NCI-H522; experiment: Cytotoxicity against human NCI-H522 cells; assay type: cell-based; in short: as §3
[20] = test system: NCI-H322M; experiment: Antiproliferative activity against human NCI-H322M cells by SRB assay; assay type: functional; in short: as §2
[21] = test system: RXF 393; experiment: Antiproliferative activity against human RXF393 cells by SRB assay; assay type: functional; in short: as §2
[22] = test system: SK-MEL-2; experiment: Cytotoxicity against human SK-MEL-2 cells; assay type: cell-based; in short: as §3
[23] = test system: SK-OV-3; experiment: Antiproliferative activity against human SKOV3 cells by SRB assay; assay type: functional; in short: as §2
[24] = test system: PC-3; experiment: Antiproliferative activity against human PC3 cells by SRB assay; assay type: functional; in short: as §2
[25] = test system: T47D; experiment: Cytotoxicity against human T47D cells; assay type: cell-based; in short: as §1
[26] = test system: SF-539; experiment: Antiproliferative activity against human SF539 cells by SRB assay; assay type: functional; in short: as §2
[27] = test system: NCI-H322M; experiment: Cytotoxicity against human NCI-H322M cells; assay type: cell-based
[28] = test system: CAKI-1; experiment: Cytotoxicity against human Caki1 cells; assay type: cell-based
[29] = test system: UACC-257; experiment: Cytotoxicity against human UACC257 cells; assay type: cell-based; in short: as §1
[30] = test system: SF-295; experiment: Cytotoxicity against human SF295 cells; assay type: cell-based; in short: as §3
[31] = test system: DU-145; experiment: Antiproliferative activity against human DU145 cells by SRB assay; assay type: functional; in short: as §2
[32] = test system: UACC-62; experiment: Antiproliferative activity against human UACC62 cells by SRB assay; assay type: functional; in short: as §4
[33] = test system: OVCAR-3; experiment: Cytotoxicity against human OVCAR3 cells; assay type: cell-based; in short: as §3
[34] = test system: A549; experiment: Antiproliferative activity against human A549 cells by SRB assay; assay type: functional; in short: as §2
[35] = test system: CCRF-CEM; experiment: Cytotoxicity against human CCRF-CEM cells; assay type: cell-based
[36] = test system: RXF 393; experiment: Cytotoxicity against human RXF393 cells; assay type: cell-based; in short: as §3
[37] = test system: OVCAR-8; experiment: Antiproliferative activity against human OVCAR8 cells by SRB assay; assay type: functional; in short: as §2
[38] = test system: SF-268; experiment: Antiproliferative activity against human SF268 cells by SRB assay; assay type: functional; in short: as §2
[39] = test system: SR; experiment: Antiproliferative activity against human SR cells by SRB assay; assay type: functional; in short: as §4
[40] = test system: OVCAR-5; experiment: Cytotoxicity against human OVCAR5 cells; assay type: cell-based; in short: as §3
[41] = test system: RPMI-8226; experiment: Cytotoxicity against human RPMI8226 cells; assay type: cell-based; in short: as §3
[42] = test system: COLO 205; experiment: Antiproliferative activity against human COLO205 cells by SRB assay; assay type: functional; in short: as §2
[43] = test system: 786-0; experiment: Antiproliferative activity against human 786-0 cells by SRB assay; assay type: functional; in short: as §2
[44] = test system: NCI-H23; experiment: Cytotoxicity against human NCI-H23 cells; assay type: cell-based
[45] = test system: NCI-H226; experiment: Antiproliferative activity against human NCI-H226 cells by SRB assay; assay type: functional; in short: as §2
[46] = test system: SNB-75; experiment: Antiproliferative activity against human SNB75 cells by SRB assay; assay type: functional; in short: as §4
[47] = test system: OVCAR-5; experiment: Antiproliferative activity against human OVCAR5 cells by SRB assay; assay type: functional; in short: as §2
[48] = test system: COLO 205; experiment: Cytotoxicity against human COLO205 cells; assay type: cell-based; in short: as §3
[49] = test system: SK-MEL-2; experiment: Antiproliferative activity against human SK-MEL-2 cells by SRB assay; assay type: functional; in short: as §2
[50] = test system: IGROV-1; experiment: Antiproliferative activity against human IGROV1 cells by SRB assay; assay type: functional; in short: as §2
[51] = test system: HCT-116; experiment: Antiproliferative activity against human HCT116 cells by SRB assay; assay type: functional; in short: as §2
[52] = test system: CCRF-CEM; experiment: Antiproliferative activity against human CCRF-CEM cells by SRB assay; assay type: functional; in short: as §2
[53] = test system: MDA-MB-435; experiment: Cytotoxicity against human MDA-MB-435 cells; assay type: cell-based
[54] = test system: SN12C; experiment: Cytotoxicity against human SN12C cells; assay type: cell-based; in short: as §1
[55] = test system: OVCAR-4; experiment: Cytotoxicity against human OVCAR4 cells; assay type: cell-based
[56] = test system: T47D; experiment: Antiproliferative activity against human T47D cells by SRB assay; assay type: functional; in short: as §4
[57] = test system: KM12; experiment: Antiproliferative activity against human KM12 cells by SRB assay; assay type: functional; in short: as §2
[58] = test system: HT-29; experiment: Antiproliferative activity against human HT-29 cells by SRB assay; assay type: functional; in short: as §2
[59] = test system: U-251; experiment: Cytotoxicity against human U251 cells; assay type: cell-based; in short: as §1
[60] = test system: K562; experiment: Cytotoxicity against human K562 cells; assay type: cell-based
[61] = test system: SNB-19; experiment: Antiproliferative activity against human SNB19 cells by SRB assay; assay type: functional; in short: as §2
[62] = test system: MDA-MB-435; experiment: Antiproliferative activity against human MDA-MB-435 cells by SRB assay; assay type: functional; in short: as §2
[63] = test system: HOP-92; experiment: Antiproliferative activity against human HOP92 cells by SRB assay; assay type: functional; in short: as §2
[64] = test system: DU-145; experiment: Cytotoxicity against human DU145 cells; assay type: cell-based; in short: as §3

In the case of `O=C(/C=C/c1cn(C(/C=C/c2ccccc2)Cc2ccccc2)nn1)NO` (centres undefined), the LC50 [1] is reported as > 100000 nM, the LC50 [2] is reported as 6570 nM and the LC50 [3] is reported as 27200 nM. It also gave a GI50 [4] of 1510 nM, an LC50 [5] of 64600 nM and an LC50 [6] of 53900 nM. For the same compound, the LC50 [7] was 13600 nM, the GI50 [8] was 440 nM and the LC50 [9] was 6910 nM. It also gave a GI50 [10] of 1180 nM, a GI50 [11] of 827 nM and a GI50 [12] of 934 nM. For the same compound, the LC50 [13] was 9830 nM, the LC50 [14] was > 100000 nM and the LC50 [15] was 87400 nM. For the same compound, the LC50 [16] was > 100000 nM, the GI50 [17] was 1040 nM and the GI50 [18] was 1750 nM. The LC50 [19] was 6360 nM, the GI50 [20] was 1370 nM and the GI50 [21] was 1210 nM. The LC50 [22] was 49200 nM, the GI50 [23] was 1980 nM and the GI50 [24] was 1520 nM. For the same compound, the LC50 [25] was 61700 nM, the GI50 [26] was 1140 nM and the LC50 [27] was 46700 nM. The LC50 [28] was 6250 nM, the LC50 [29] was 93700 nM and the LC50 [30] was 6560 nM. The GI50 [31] was 1080 nM, the GI50 [32] was 898 nM and the LC50 [33] was 8700 nM. The GI50 [34] was 1410 nM, the LC50 [35] was > 100000 nM and the LC50 [36] was 7610 nM. The GI50 [37] was 630 nM, the GI50 [38] was 1220 nM and the GI50 [39] was 624 nM. For the same compound, the LC50 [40] was 22300 nM, the LC50 [41] was > 100000 nM and the GI50 [42] was 1100 nM. For the same compound, the GI50 [43] was 1380 nM, the LC50 [44] was 8680 nM and the GI50 [45] was 2440 nM. The GI50 [46] was 258 nM, the GI50 [47] was 426 nM and the LC50 [48] was 8000 nM. It also gave a GI50 [49] of 1890 nM, a GI50 [50] of 836 nM and a GI50 [51] of 382 nM. For the same compound, the GI50 [52] was 320 nM, the LC50 [53] was 15700 nM and the LC50 [54] was > 100000 nM. It also gave an LC50 [55] of 61600 nM, a GI50 [56] of 411 nM and a GI50 [57] of 1930 nM. The GI50 [58] was 547 nM, the LC50 [59] was 5840 nM and the LC50 [60] was > 100000 nM. For the same compound, the GI50 [61] was 2000 nM, the GI50 [62] was 866 nM and the GI50 [63] was 1080 nM. It also gave an LC50 [64] of 46300 nM.
